Activity calls are given as the source filed them. The rule behind the calls is not given here.
How the values were obtained:
CWR22R = assay: (§1) Cytotoxicity against human CWR22Rv1 cells assessed as cell death at 25 uM after 24 hrs by propidium iodide staining-based FACS analysis; type: functional
Method in brief: (§2)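 CWR22Rv1 cells seeded at 300,000/well in RPMI 1640 with 10% FBS, 2.5 mM L-glutamine and penicillin-streptomycin at 37 °C, 5% CO2, then switched to serum-free RPMI overnight. Compounds from DMSO stock diluted in serum-free RPMI, applied in triplicate. After treatment, cells trypsinized, fixed in 70% ethanol, RNase-treated (5 μg/mL), stained with propidium iodide (50 μg/mL), DNA content read by flow cytometry.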

hERG (KCNH2) [1] = biological target: T1, hERG (KCNH2) (Homo sapiens, UniProt Q12809); assay: Displacement of [35S]MK-0499 from human ERG at 10 uM after >90 mins by scintillation counting; details: probe [35S]MK-0499
T1 sequence (Q12809 whole entry): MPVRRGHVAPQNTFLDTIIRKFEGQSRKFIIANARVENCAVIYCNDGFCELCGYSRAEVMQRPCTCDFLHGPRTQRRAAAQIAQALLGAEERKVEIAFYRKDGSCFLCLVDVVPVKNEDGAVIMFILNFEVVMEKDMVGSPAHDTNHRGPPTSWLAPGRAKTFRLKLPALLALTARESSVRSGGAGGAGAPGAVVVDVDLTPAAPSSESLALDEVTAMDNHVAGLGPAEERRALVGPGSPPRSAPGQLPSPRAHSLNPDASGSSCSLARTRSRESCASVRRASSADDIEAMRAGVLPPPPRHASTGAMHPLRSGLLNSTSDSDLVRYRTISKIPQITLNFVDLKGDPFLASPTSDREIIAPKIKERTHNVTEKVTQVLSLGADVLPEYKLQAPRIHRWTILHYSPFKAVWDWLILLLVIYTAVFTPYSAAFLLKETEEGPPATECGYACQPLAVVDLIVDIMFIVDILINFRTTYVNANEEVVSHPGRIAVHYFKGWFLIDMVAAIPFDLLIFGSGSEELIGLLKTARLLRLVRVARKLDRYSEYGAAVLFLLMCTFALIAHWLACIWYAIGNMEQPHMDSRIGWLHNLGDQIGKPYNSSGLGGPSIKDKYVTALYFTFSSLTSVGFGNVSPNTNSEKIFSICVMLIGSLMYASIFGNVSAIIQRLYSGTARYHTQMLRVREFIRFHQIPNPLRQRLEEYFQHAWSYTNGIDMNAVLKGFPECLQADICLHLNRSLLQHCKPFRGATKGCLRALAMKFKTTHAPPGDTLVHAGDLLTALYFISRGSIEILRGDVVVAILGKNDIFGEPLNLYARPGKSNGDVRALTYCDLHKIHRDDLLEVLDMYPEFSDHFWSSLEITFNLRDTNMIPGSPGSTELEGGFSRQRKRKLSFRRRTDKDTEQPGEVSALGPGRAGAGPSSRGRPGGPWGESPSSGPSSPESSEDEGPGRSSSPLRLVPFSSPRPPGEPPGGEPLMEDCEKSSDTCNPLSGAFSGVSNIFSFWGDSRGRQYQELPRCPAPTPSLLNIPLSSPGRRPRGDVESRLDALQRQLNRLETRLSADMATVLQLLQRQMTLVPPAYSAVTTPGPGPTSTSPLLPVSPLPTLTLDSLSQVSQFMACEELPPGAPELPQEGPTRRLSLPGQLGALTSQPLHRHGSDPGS
Method in brief: (§3)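 Binding to membranes from HEK-293 cells stably expressing hERG, with 0.05 nM [35S]MK-499 in NaCl/KCl/HEPES buffer pH 7.4 with Mg2+ and Ca2+, 25 °C for >90 min. Filtered on BSA-presoaked GF/C plates, then scintillation counted. Five-point half-log titration, 0.3–30 μM. Percent inhibition relative to no-competitor control and 1 μM unlabeled MK-499; triplicate.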

hERG (KCNH2) [2] = biological target: T1, hERG (KCNH2); assay: Displacement of [35S]MK-0499 from human ERG at 3 uM after >90 mins by scintillation counting; details: probe [35S]MK-0499; method in brief: as §3
[3] = biological target: Sodium channel protein type 2 subunit alpha (Homo sapiens) (UniProt Q99250); assay: Reversible inhibition of human voltage-gated sodium channel 1.2-mediated current expressed in HEK293 cells at -60 to +10 mV holding poteinitial at 1 to 10 uM after 5 mins measured after drug washout by patch clamp electrophysiology; type: cell-based
Chain of Sodium channel protein type 2 subunit alpha (Homo sapiens) (Q99250 whole entry, looked up, the tested form may be a part): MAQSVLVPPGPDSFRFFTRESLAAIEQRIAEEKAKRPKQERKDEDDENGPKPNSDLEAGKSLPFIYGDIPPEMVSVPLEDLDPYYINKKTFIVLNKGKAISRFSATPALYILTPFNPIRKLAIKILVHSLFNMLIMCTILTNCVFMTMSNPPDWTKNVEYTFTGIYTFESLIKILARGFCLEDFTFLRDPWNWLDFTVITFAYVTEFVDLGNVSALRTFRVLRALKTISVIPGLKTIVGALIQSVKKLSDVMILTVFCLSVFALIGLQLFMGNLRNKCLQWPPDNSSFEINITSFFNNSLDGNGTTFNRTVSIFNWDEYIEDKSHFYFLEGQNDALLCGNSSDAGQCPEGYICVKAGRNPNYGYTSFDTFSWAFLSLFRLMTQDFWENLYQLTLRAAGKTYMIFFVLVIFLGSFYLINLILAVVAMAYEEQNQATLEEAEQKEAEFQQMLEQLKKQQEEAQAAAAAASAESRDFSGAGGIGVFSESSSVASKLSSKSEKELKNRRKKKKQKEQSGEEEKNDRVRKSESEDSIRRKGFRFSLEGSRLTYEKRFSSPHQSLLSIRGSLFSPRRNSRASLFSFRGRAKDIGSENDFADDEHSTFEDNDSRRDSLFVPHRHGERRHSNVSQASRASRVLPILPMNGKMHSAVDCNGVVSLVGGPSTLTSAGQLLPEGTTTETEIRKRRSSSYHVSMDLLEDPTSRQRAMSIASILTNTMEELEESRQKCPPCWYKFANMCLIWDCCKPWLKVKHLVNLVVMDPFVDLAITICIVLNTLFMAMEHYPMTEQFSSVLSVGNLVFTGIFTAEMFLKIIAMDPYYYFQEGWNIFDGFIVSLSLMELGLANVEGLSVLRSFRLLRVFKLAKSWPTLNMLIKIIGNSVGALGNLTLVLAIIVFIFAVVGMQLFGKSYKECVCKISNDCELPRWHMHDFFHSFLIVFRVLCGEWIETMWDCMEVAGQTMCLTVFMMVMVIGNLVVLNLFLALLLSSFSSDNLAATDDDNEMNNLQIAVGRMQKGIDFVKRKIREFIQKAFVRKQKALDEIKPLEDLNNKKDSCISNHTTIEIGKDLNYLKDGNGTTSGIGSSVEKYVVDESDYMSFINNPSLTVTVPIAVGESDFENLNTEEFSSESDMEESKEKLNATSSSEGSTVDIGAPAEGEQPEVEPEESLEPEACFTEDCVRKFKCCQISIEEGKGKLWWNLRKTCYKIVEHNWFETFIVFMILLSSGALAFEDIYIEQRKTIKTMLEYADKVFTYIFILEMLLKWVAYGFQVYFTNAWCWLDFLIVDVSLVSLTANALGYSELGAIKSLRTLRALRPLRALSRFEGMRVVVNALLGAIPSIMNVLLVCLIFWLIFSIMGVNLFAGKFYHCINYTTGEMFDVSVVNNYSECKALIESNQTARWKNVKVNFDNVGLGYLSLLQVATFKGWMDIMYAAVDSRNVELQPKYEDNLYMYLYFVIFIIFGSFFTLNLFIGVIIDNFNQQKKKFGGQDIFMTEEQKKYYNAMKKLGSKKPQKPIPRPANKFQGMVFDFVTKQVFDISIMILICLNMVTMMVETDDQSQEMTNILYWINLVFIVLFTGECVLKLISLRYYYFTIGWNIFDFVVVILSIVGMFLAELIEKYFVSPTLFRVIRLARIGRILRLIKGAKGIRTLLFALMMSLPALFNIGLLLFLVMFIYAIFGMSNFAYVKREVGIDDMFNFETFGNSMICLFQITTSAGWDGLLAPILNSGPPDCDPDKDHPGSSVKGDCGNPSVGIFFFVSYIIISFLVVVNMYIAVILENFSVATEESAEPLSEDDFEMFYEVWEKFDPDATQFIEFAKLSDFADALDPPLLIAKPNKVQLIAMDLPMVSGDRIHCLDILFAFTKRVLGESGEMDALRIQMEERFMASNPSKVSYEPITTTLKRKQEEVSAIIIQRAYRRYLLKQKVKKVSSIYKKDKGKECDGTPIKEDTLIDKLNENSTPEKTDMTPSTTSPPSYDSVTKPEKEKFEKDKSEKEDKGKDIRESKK
Method in brief: (§4)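 Whole-cell patch clamp at 20–22 °C. Pipette solution CsCl/BAPTA/MgATP, pH 7.4; bath NaCl 130 mM, pH 7.4. ≥75% series resistance compensation; cells held at −100 mV for 5 min. Currents evoked by 25 ms steps from −60 to +10 mV every 15 s. Compound from 100 mM DMSO stock, perfused 5 min, then washout. Tonic block taken as peak current with drug versus drug-free.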

[4] = biological target: Sodium channel protein type 2 subunit alpha (Homo sapiens) (UniProt Q99250); assay: Inhibition of human voltage-gated sodium channel 1.2-mediated current expressed in HEK293 cells at -60 to +10 mV holding poteinitial at 1 uM after 5 mins by patch clamp electrophysiology; type: cell-based; method in brief: as §4
hERG (KCNH2) [5] = biological target: T1, hERG (KCNH2); assay: Displacement of [35S]MK-0499 from human ERG at 30 uM after >90 mins by scintillation counting; details: probe [35S]MK-0499; method in brief: as §3
[6] = biological target: Sodium channel protein type 9 subunit alpha (Homo sapiens, UniProt Q15858); assay: Inhibition of human voltage-gated sodium channel 1.7 expressed in HEK293 cells assessed as changes in membranre potential after 45 mins by FRET analysis
Chain of Sodium channel protein type 9 subunit alpha (Q15858 whole entry): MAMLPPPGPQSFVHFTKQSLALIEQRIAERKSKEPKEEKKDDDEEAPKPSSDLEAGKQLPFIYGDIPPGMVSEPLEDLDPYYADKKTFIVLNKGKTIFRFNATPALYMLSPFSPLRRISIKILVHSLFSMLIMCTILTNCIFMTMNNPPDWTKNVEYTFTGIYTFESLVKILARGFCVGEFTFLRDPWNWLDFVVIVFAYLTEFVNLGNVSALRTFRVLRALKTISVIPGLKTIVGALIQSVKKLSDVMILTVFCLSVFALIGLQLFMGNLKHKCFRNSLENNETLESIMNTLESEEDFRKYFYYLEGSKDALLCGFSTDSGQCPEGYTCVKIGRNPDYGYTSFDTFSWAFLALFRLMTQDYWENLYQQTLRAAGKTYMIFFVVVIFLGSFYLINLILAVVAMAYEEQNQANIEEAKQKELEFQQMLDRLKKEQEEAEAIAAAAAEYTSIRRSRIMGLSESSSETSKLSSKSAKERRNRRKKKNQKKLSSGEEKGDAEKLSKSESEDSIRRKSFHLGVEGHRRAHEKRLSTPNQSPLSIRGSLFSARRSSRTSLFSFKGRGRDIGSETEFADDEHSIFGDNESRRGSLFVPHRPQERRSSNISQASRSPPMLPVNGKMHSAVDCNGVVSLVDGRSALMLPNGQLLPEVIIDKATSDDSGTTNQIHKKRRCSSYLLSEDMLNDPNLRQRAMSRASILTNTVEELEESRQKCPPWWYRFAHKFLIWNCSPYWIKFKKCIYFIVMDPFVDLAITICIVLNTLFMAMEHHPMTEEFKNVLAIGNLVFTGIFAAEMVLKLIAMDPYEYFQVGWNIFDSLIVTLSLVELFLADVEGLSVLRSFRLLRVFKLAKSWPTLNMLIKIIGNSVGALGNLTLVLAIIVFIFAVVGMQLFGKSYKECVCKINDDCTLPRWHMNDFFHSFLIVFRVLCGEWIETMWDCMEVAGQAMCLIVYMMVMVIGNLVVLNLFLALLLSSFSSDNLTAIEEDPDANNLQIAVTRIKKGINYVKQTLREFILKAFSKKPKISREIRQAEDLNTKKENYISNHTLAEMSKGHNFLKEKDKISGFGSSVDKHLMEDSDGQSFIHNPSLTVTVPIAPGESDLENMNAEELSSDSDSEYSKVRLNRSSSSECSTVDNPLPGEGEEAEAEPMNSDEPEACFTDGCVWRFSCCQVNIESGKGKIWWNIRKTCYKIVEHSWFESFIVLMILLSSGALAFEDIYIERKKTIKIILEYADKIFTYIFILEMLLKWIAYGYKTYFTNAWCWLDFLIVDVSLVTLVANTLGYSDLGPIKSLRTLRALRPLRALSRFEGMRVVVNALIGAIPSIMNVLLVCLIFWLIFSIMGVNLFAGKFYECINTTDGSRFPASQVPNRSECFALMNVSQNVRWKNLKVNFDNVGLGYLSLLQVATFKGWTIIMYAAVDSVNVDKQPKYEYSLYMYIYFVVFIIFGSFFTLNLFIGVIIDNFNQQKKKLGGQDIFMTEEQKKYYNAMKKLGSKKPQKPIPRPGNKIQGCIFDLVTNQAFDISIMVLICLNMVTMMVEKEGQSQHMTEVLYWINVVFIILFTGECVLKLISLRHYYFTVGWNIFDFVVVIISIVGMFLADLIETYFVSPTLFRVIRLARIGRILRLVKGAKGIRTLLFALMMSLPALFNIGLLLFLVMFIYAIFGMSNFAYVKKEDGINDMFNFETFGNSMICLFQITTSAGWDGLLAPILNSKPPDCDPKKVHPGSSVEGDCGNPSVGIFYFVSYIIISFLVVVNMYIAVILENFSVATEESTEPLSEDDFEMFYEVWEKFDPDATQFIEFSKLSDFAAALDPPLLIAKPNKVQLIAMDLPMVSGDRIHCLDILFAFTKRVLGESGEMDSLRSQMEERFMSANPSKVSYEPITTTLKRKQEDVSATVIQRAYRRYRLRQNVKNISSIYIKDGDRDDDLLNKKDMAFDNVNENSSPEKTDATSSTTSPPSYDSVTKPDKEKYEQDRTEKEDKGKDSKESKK

[7] = biological target: Sodium channel protein type 2 subunit alpha (Homo sapiens) (UniProt Q99250); assay: Inhibition of human voltage-gated sodium channel 1.2-mediated current expressed in HEK293 cells at -60 to +10 mV holding poteinitial at 10 uM after 5 mins by patch clamp electrophysiology; type: cell-based; method in brief: as §4
[8] = Cytotoxicity against human CWR22Rv1 cells assessed as cell death at 25 uM after 72 hrs by propidium iodide staining-based FACS analysis; type: functional, CWR22R; method in brief: as §2
PC-3 [9] = assay: Antitumor activity against human PC3 cells xenografted in athymic BALB/c nude mouse assessed as reduction in tumor volume at 10 mg/kg, ip qd administered every other day for 24 days; type: functional; parameters: scale not given: the % may be the effect or the level left; details: route intraperitoneal
Method in brief: (§5)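 Male athymic nude mice (18–22 g) given 3 × 10^6 PC3 cells subcutaneously in right axillary region; randomized one week later into four groups of 6. Compound from DMSO stock diluted in PEG 400/PBS (1:1), given ip once every other day; vehicle control group. Tumor size by caliper, volume = length × width × height/2. One-way ANOVA or ANOVA on ranks with Tukey/Dunn post hoc; mean ± S.E.M.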

hERG (KCNH2) [10] = biological target: T1, hERG (KCNH2); assay: Displacement of [35S]MK-0499 from human ERG at 1 uM after >90 mins by scintillation counting; details: probe [35S]MK-0499; method in brief: as §3
hERG (KCNH2) [11] = biological target: T1, hERG (KCNH2); assay: Displacement of [35S]MK-0499 from human ERG at 0.3 uM after >90 mins by scintillation counting; details: probe [35S]MK-0499; method in brief: as §3
PC-3 [12] = assay: Antitumor activity against human PC3 cells xenografted in athymic BALB/c nude mouse assessed as reduction in tumor volume at 10 mg/kg, ip qd administered every other day for 24 days measured on day 15; type: functional, organism-based; parameters: dose 10 mg/kg; method in brief: as §5
[13] = as §1; type: functional, CWR22R; method in brief: as §2

For CCCCCCCC(O)(C(N)=O)c1cccc(Cl)c1 (racemic), the Activity (CWR22R) was “Active”, the inhibition at […], 10 µM (hERG (KCNH2) [1]) was 51% and the inhibition at […], 3 µM (hERG (KCNH2) [2]) was 15%. For the same compound, the inhibition [3] was “Active”, the inhibition [4] was 31.9% and the inhibition at […], 30 µM (hERG (KCNH2) [5]) was 78%. It also gave an IC50 [6] of 1.81 µM, an inhibition [7] of 87% and an Activity [8] of 25%. It also gave an Activity (PC-3 [9]) of 62%, an inhibition at […], 1 µM (hERG (KCNH2) [10]) of 17% and an inhibition at […], 0.3 µM (hERG (KCNH2) [11]) of 15%. For the same compound, the Activity (PC-3 [12]) was “Active”.
With CCCCCCC[C@@](O)(C(N)=O)c1cccc(Cl)c1 the Activity (CWR22R) was “Active”, the inhibition [3] was “Active” and the inhibition [4] was 34.9%. For the same compound, the inhibition [7] was 91.5%, the Activity [8] was 40% and the Activity (PC-3 [9]) was 62%. For the same compound, the Activity (PC-3 [12]) was “Active”.
With CCCCCCC[C@](O)(C(N)=O)c1cccc(Cl)c1 the Activity [13] was 25%, the inhibition [3] was “Active” and the inhibition [4] was 67.4%. The inhibition [7] was 94.3%, the Activity [8] was 60% and the Activity (PC-3 [9]) was 62%. For the same compound, the Activity (PC-3 [12]) was “Active”.

From ChEMBL document CHEMBL1955838, “Asymmetric synthesis and evaluation of a hydroxyphenylamide voltage-gated sodium channel blocker in human prostate cancer xenografts” (Bioorg Med Chem, 2012)
